# Measured values taken from ChEMBL document CHEMBL4251702, “Potential Antimicrobial Isopropanol-Conjugated Carbazole Azoles as Dual Targeting Inhibitors of Enterococcus faecalis” (ACS Med Chem Lett, 2018).
# The source made the active and inactive calls. The rule behind the calls is not given here.
# What was measured:
# Enterococcus faecalis [1] = assay: Antimicrobial activity against Enterococcus faecalis assessed as ratio of MIC after and before […] measured at 24 hrs interval for 16 days by two-fold serial dilution method; type: functional
# Enterococcus faecalis [2] = assay: Antimicrobial activity against Enterococcus faecalis after 24 hrs by two-fold serial dilution method; type: functional
# Staphylococcus aureus [3] = assay: Antimicrobial activity against Staphylococcus aureus ATCC 29213 after 24 hrs by two-fold serial dilution method; type: functional, organism-based
# Escherichia coli [4] = assay: Antimicrobial activity against Escherichia coli ATCC 25922 after 24 hrs by two-fold serial dilution method; type: functional, organism-based
# Pseudomonas aeruginosa [5] = assay: Antimicrobial activity against Pseudomonas aeruginosa ATCC 27853 after 24 hrs by two-fold serial dilution method; type: functional
# Staphylococcus aureus [6] = assay: Antimicrobial activity against Staphylococcus aureus ATCC 25923 after 24 hrs by two-fold serial dilution method; type: functional, organism-based
# Staphylococcus aureus [7] = assay: Antimicrobial activity against methicillin-resistant Staphylococcus aureus after 24 hrs by two-fold serial dilution method; type: functional, organism-based
# Escherichia coli [8] = assay: Antimicrobial activity against Escherichia coli after 24 hrs by two-fold serial dilution method; type: functional, organism-based
# Klebsiella pneumoniae [9] = assay: Antimicrobial activity against Klebsiella pneumoniae after 24 hrs by two-fold serial dilution method; type: functional, organism-based
# Acinetobacter baumannii [10] = assay: Antimicrobial activity against Acinetobacter baumannii after 24 hrs by two-fold serial dilution method; type: functional, organism-based
# Staphylococcus aureus [11] = assay: Antimicrobial activity against Staphylococcus aureus after 24 hrs by two-fold serial dilution method; type: functional, organism-based
# Pseudomonas aeruginosa [12] = assay: Antimicrobial activity against Pseudomonas aeruginosa after 24 hrs by two-fold serial dilution method; type: functional, organism-based
# Aspergillus fumigatus = assay: Antifungal activity against Aspergillus fumigatus after 24 hrs by two-fold serial dilution method; type: functional
# Candida parapsilosis = assay: Antifungal activity against Candida parapsilosis ATCC 22019 after 24 hrs by two-fold serial dilution method; type: functional
# DNA [13] = assay: Binding affinity to Enterococcus faecalis DNA assessed as DNA intercalation by UV-vis absorption spectrophotometric method; type: nucleic-acid assay
# Procedure, shortened: (§1)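 Genomic DNA was isolated from drug-resistant E. faecalis strains and examined in vitro with the compound by UV–vis absorption and by neutral red fluorescence spectroscopy.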
# Enterococcus faecalis [14] = assay: Antimicrobial activity against Enterococcus faecalis after 11 passages measured at 24 hrs interval for 16 days by two-fold serial dilution method; type: functional
# DNA [15] = assay: Binding affinity to Enterococcus faecalis DNA assessed as DNA intercalation by neutral red dye based spectrofluorimetric method; type: nucleic-acid assay; procedure, shortened: as §1
# Enterococcus faecalis [16] = assay: Bactericidal activity against Enterococcus faecalis assessed as log reduction in bacterial colonies at 4 times MIC measured within 1 hr by time-kill assay; type: functional
# Procedure, shortened: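 Viable counts of E. faecalis were expressed as log CFU/mL and followed over the first hour of exposure at 4 × MIC. A positive-control drug was run alongside.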
# Escherichia coli [17] = assay: Induction of membrane disruption in Escherichia coli ATCC 25922 at 12 times MIC measured every 10 mins for 60 mins by propidium iodide staining based fluorescence assay; type: functional, organism-based
# Procedure, shortened: (§2)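 Membrane permeabilization was tracked by propidium iodide, which enters compromised cells and fluoresces on binding DNA. Fluorescence of bacteria with compound plus PI was recorded over 60 min, against two control groups. Strains were E. faecalis and E. coli ATCC 25922.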
# Enterococcus faecalis [18] = assay: Induction of membrane disruption in Enterococcus faecalis at 12 times MIC measured every 10 mins for 60 mins by propidium iodide staining based fluorescence assay; type: functional, organism-based; procedure, shortened: as §2
# [19] = Cytotoxicity against mouse RAW264.7 cells assessed as cell viability at 128 ug/ml after 24 hrs by MTT assay relative to control; type: cell-based; details: read-out: Activity
# Procedure, shortened: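 Normal mouse macrophage RAW264.7 cells were exposed to the compound up to 128 μg/mL for 24 h, and viability was read by MTT. Each bar is the mean of three parallels, with error bars of one standard deviation.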
# Klebsiella pneumoniae [20] = assay: Antimicrobial activity against Klebsiella pneumoniae after 24 hrs under pH 4 to 11 by two-fold serial dilution method; type: functional, organism-based
# Enterococcus faecalis [21] = assay: Antimicrobial activity against Enterococcus faecalis after 24 hrs under pH 4 to 11 by two-fold serial dilution method; type: functional, organism-based
# Staphylococcus aureus [22] = assay: Antimicrobial activity against Staphylococcus aureus after 24 hrs under pH 4 to 11 by two-fold serial dilution method; type: functional, organism-based
# [23] = Solubility of the compound in water; type: physicochemical; details: buffer
# Staphylococcus aureus [24] = assay: Antimicrobial activity against Staphylococcus aureus ATCC 29213 after 24 hrs under pH 4 to 11 by two-fold serial dilution method; type: functional, organism-based
# Escherichia coli [25] = assay: Antimicrobial activity against Escherichia coli ATCC 25922 after 24 hrs under pH 4 to 11 by two-fold serial dilution method; type: functional, organism-based
# Escherichia coli [26] = assay: Antimicrobial activity against Escherichia coli after 24 hrs under pH 4 to 11 by two-fold serial dilution method; type: functional, organism-based
# Acinetobacter baumannii [27] = assay: Antimicrobial activity against Acinetobacter baumannii after 24 hrs under pH 4 to 11 by two-fold serial dilution method; type: functional, organism-based
# Pseudomonas aeruginosa [28] = assay: Antimicrobial activity against Pseudomonas aeruginosa ATCC 27853 after 24 hrs under pH 4 to 11 by two-fold serial dilution method; type: functional, organism-based
# Staphylococcus aureus [29] = assay: Antimicrobial activity against Staphylococcus aureus ATCC 25923 after 24 hrs under pH 4 to 11 by two-fold serial dilution method; type: functional, organism-based
# Staphylococcus aureus [30] = assay: Antimicrobial activity against methicillin-resistant Staphylococcus aureus after 24 hrs under pH 4 to 11 by two-fold serial dilution method; type: functional, organism-based
# Pseudomonas aeruginosa [31] = assay: Antimicrobial activity against Pseudomonas aeruginosa after 24 hrs under pH 4 to 11 by two-fold serial dilution method; type: functional, organism-based
Structure (SMILES),Activity (Enterococcus faecalis [2]),Activity (Staphylococcus aureus [3]),Activity (Escherichia coli [4]),Activity (Pseudomonas aeruginosa [5]),Activity (Staphylococcus aureus [6]),Activity (Staphylococcus aureus [7]),Activity (Escherichia coli [8]),Activity (Klebsiella pneumoniae [9]),Activity (Acinetobacter baumannii [10]),Activity (Staphylococcus aureus [11]),Activity (Pseudomonas aeruginosa [12]),further results
CCn1cc(C(=O)O)c(=O)c2cc(F)c(N3CCNCC3)cc21 [NORFLOXACIN],Active,Active,Active,–,–,–,–,–,–,–,–,Ratio (Enterococcus faecalis [1]): 16
CC(C)(C)c1ccc2c(c1)c1cc(C(C)(C)C)ccc1n2CC(O)Cn1cncn1 (centres undefined),Active,Active,Active,Active,Active,Active,Active,Active,Active,Active,Active,–
OC(Cn1cncn1)(Cn1cncn1)c1ccc(F)cc1F,–,–,–,–,–,–,–,–,–,–,–,Activity (Aspergillus fumigatus): Active; Activity (Candida parapsilosis): Active
Cc1ncc([N+](=O)[O-])n1CC(O)Cn1c2ccc(Br)cc2c2cc(Br)ccc21 (centres undefined),–,–,–,–,–,–,–,–,–,–,–,"MIC (Pseudomonas aeruginosa [5]; ATCC 27853, 24 h): 32 µg/mL"
OC(Cn1cncn1)Cn1c2ccc(Cl)cc2c2cc(Cl)ccc21 (centres undefined),–,Active,Active,Active,Active,Active,Active,Active,Active,Active,Active,"Activity (DNA [13]): Active; MIC (Enterococcus faecalis [14]): 2 to 8 µg/mL; Activity (DNA [15]): Active; Activity (Enterococcus faecalis [16]): >3 log10CFU/ml; Activity (Escherichia coli [17]): Active; MIC (Enterococcus faecalis [2]): 2 µg/mL; Activity (Enterococcus faecalis [18]): Active; viability at 24 h, 128 ug/ml [19]: > 80%; MIC (Aspergillus fumigatus): 32 µg/mL; MIC (Candida parapsilosis; Lodderomyces parapsilosis, ATCC 22019, 24 h): 4 µg/mL"
O=[N+]([O-])c1cn(CC(O)Cn2c3ccccc3c3ccccc32)cn1 (centres undefined),Active,Active,Active,Active,Active,Active,Active,Active,Active,Active,Active,–
OC(Cn1cncn1)Cn1c2ccccc2c2ccccc21 (centres undefined),Active,Active,Active,Active,Active,Active,Active,Active,Active,Active,Active,–
OC(Cn1cncn1)Cn1c2ccccc2c2cc(Br)ccc21 (centres undefined),Active,Active,Active,Active,Active,Active,Active,Active,Active,Active,Active,–
Cc1nccn1CC(O)Cn1c2ccccc2c2ccccc21 (centres undefined),Active,Active,Active,Active,Active,Active,Active,Active,Active,Active,Active,–
Cc1ncc([N+](=O)[O-])n1CC(O)Cn1c2ccccc2c2ccccc21 (centres undefined),Active,Active,Active,Active,Active,Active,Active,Active,Active,Active,Active,Activity (Klebsiella pneumoniae [20]): Active; Activity (Enterococcus faecalis [21]): Active; Activity (Staphylococcus aureus [22]): Active; solubility [23]: Soluble; Activity (Staphylococcus aureus [24]): Active; Activity (Escherichia coli [25]): Active; Activity (Escherichia coli [26]): Active; Activity (Acinetobacter baumannii [27]): Active; Activity (Pseudomonas aeruginosa [28]): Active; Activity (Staphylococcus aureus [29]): Active; Activity (Staphylococcus aureus [30]): Active; Activity (Pseudomonas aeruginosa [31]): Active
OC(Cn1ccnc1-c1ccccc1)Cn1c2ccccc2c2ccccc21 (centres undefined),inactive,inactive,inactive,inactive,inactive,inactive,inactive,inactive,inactive,inactive,inactive,–
OC(Cn1cncn1)Cn1c2ccccc2c2cc(I)ccc21 (centres undefined),Active,Active,Active,Active,Active,Active,Active,Active,Active,Active,Active,–
OC(Cn1cncn1)Cn1c2ccc(Br)cc2c2cc(Br)ccc21 (centres undefined),Active,Active,Active,Active,Active,Active,Active,Active,Active,Active,Active,–
OC(Cn1cncn1)Cn1c2ccccc2c2ccc(Br)cc21 (centres undefined),Active,Active,Active,Active,Active,Active,Active,Active,Active,Active,Active,–
